In brackets after ≈: the same amount, converted by molar mass.
Each compound was assayed on Mycobacterium tuberculosis (assay: Antitubercular activity against multidrug-resistant Mycobacterium tuberculosis H37Rv after 6 weeks).
Type: functional
How it was run: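 Lowenstein-Jensen slope assay. DMSO stocks of 250 and 10 µg/mL were each mixed 0.8 mL into 7.2 mL L.J. medium, then inspissated at 75-80 °C for 3 days. A loopful of culture was dispersed with glass beads in sterile water by vortexing for 2 min and streaked onto the slopes. DMSO-only and drug-free media served as controls. Bacterial counts were read after 6 weeks at 37 °C.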

Which MIC does the source give for `O=C(c1ccncc1)N1N=C(c2cc3ccccc3o2)CC1c1cccc([N+](=O)[O-])c1` (stereo not given) here?
Its MIC is 6.9 µg/mL (≈ 16.7 µM).

With `COc1ccc(C2CC(c3cc4ccccc4o3)=NN2C(=O)c2ccncc2)c(O)c1` (stereo not given) as the compound, how does the MIC read?
Its MIC is 4.5 µg/mL (≈ 10.9 µM).

For `O=C(c1ccncc1)N1N=C(c2cc3ccccc3o2)CC1c1ccc(O)cc1` (stereo not given), which MIC is on record?
The MIC was 6.2 µg/mL (≈ 16.2 µM).

`O=C(c1ccncc1)N1N=C(c2cc3ccccc3o2)CC1c1ccc(Cl)cc1` (stereo not given) was tested. Which MIC did it give?
The MIC was 10.6 µg/mL (≈ 26.4 µM).

For `O=C(c1ccncc1)N1N=C(c2cc3ccccc3o2)CC1c1ccccc1Cl` (stereo not given), which MIC is on record?
The MIC was 9.5 µg/mL (≈ 23.6 µM).

`O=C(c1ccncc1)N1N=C(c2cc3ccccc3o2)CC1c1ccccc1[N+](=O)[O-]` (stereo not given) was tested. Which MIC did it give?
Its MIC is 7.5 µg/mL (≈ 18.2 µM).

How did the MIC turn out when `COc1ccc(C2CC(c3cc4ccccc4o3)=NN2C(=O)c2ccncc2)cc1` (stereo not given) was run?
Its MIC is 5.5 µg/mL (≈ 13.8 µM).

`O=C(c1ccncc1)N1N=C(c2cc3ccccc3o2)CC1c1ccccc1` (stereo not given) was tested. Which MIC did it give?
Its MIC is 9.5 µg/mL (≈ 25.9 µM).

With `O=C(c1ccncc1)N1N=C(c2cc3ccccc3o2)CC1c1ccco1` (stereo not given) as the compound, how does the MIC read?
The MIC was 10.4 µg/mL (≈ 29.1 µM).

With `O=C(c1ccncc1)N1N=C(c2cc3ccccc3o2)CC1/C=C/c1ccccc1` (stereo not given) as the compound, how does the MIC read?
The MIC was 7.5 µg/mL (≈ 19.1 µM).

For `CCn1cc(C(=O)N2N=C(c3cc4ccccc4o3)CC2c2ccccc2O)c(=O)c2ccc(C)nc21` (stereo not given), which MIC is on record?
Its MIC is 6.4 µg/mL (≈ 13 µM).

`CCn1cc(C(=O)N2N=C(c3cc4ccccc4o3)CC2c2ccccc2OC)c(=O)c2ccc(C)nc21` (stereo not given) was tested. Which MIC did it give?
The MIC was 8.5 µg/mL (≈ 16.8 µM).

With `CCn1cc(C(=O)N2N=C(c3cc4ccccc4o3)CC2c2ccc(N(C)C)cc2)c(=O)c2ccc(C)nc21` (stereo not given) as the compound, how does the MIC read?
The MIC was 10.6 µg/mL (≈ 20.4 µM).

For `CCn1cc(C(=O)N2N=C(c3cc4ccccc4o3)CC2c2ccccc2C(=O)O)c(=O)c2ccc(C)nc21` (stereo not given), which MIC is on record?
The MIC was 7.8 µg/mL (≈ 15 µM).

`CCn1cc(C(=O)N2N=C(c3cc4ccccc4o3)CC2c2cccc([N+](=O)[O-])c2)c(=O)c2ccc(C)nc21` (stereo not given) was tested. Which MIC did it give?
Its MIC is 3.7 µg/mL (≈ 7.09 µM).

`CCn1cc(C(=O)N2N=C(c3cc4ccccc4o3)CC2c2ccc(OC)cc2O)c(=O)c2ccc(C)nc21` (stereo not given) was tested. Which MIC did it give?
Its MIC is 5.4 µg/mL (≈ 10.3 µM).

For `CCn1cc(C(=O)N2N=C(c3cc4ccccc4o3)CC2c2ccc(O)cc2)c(=O)c2ccc(C)nc21` (stereo not given), which MIC is on record?
The MIC was 3.8 µg/mL (≈ 7.72 µM).

How did the MIC turn out when `CCn1cc(C(=O)N2N=C(c3cc4ccccc4o3)CC2c2ccc(Cl)cc2)c(=O)c2ccc(C)nc21` (stereo not given) was run?
The MIC was 6.3 µg/mL (≈ 12.3 µM).

For `CCn1cc(C(=O)N2N=C(c3cc4ccccc4o3)CC2c2ccccc2Cl)c(=O)c2ccc(C)nc21` (stereo not given), which MIC is on record?
Its MIC is 8.4 µg/mL (≈ 16.4 µM).

`CCn1cc(C(=O)N2N=C(c3cc4ccccc4o3)CC2c2ccccc2[N+](=O)[O-])c(=O)c2ccc(C)nc21` (stereo not given) was tested. Which MIC did it give?
The MIC was 3.6 µg/mL (≈ 6.9 µM).

`O=C(c1ccncc1)N1N=C(c2cc3ccccc3o2)CC1c1ccccc1O` (stereo not given) was tested. Which MIC did it give?
The MIC was 6.2 µg/mL (≈ 16.2 µM).

`COc1ccccc1C1CC(c2cc3ccccc3o2)=NN1C(=O)c1ccncc1` (stereo not given) was tested. Which MIC did it give?
Its MIC is 5.7 µg/mL (≈ 14.3 µM).

With `CCn1cc(C(=O)N2N=C(c3cc4ccccc4o3)CC2c2ccc(OC)cc2)c(=O)c2ccc(C)nc21` (stereo not given) as the compound, how does the MIC read?
Its MIC is 8.5 µg/mL (≈ 16.8 µM).

Which MIC does the source give for `CCn1cc(C(=O)N2N=C(c3cc4ccccc4o3)CC2c2ccccc2)c(=O)c2ccc(C)nc21` (stereo not given) here?
Its MIC is 10.8 µg/mL (≈ 22.7 µM).

How did the MIC turn out when `CN(C)c1ccc(C2CC(c3cc4ccccc4o3)=NN2C(=O)c2ccncc2)cc1` (stereo not given) was run?
The MIC was 11.5 µg/mL (≈ 28 µM).

For `O=C(O)c1ccccc1C1CC(c2cc3ccccc3o2)=NN1C(=O)c1ccncc1` (stereo not given), which MIC is on record?
The MIC was 3.2 µg/mL (≈ 7.78 µM).

Which MIC does the source give for `CCn1cc(C(=O)N2N=C(c3cc4ccccc4o3)CC2c2ccco2)c(=O)c2ccc(C)nc21` (stereo not given) here?
The MIC was 8.5 µg/mL (≈ 18.2 µM).

With `CCn1cc(C(=O)N2N=C(c3cc4ccccc4o3)CC2/C=C/c2ccccc2)c(=O)c2ccc(C)nc21` (stereo not given) as the compound, how does the MIC read?
The MIC was 7.4 µg/mL (≈ 14.7 µM).

How did the MIC turn out when `NNC(=O)c1ccncc1` [ISONIAZID] was run?
Its MIC is 8.5 µg/mL (≈ 62 µM).

With `CO[C@H]1/C=C/O[C@@]2(C)Oc3c(C)c(O)c4c(O)c(c(/C=N/N5CCN(C)CC5)c(O)c4c3C2=O)NC(=O)/C(C)=C\C=C\[C@H](C)[C@H](O)[C@@H](C)[C@@H](O)[C@@H](C)[C@H](OC(C)=O)[C@@H]1C` [RIFAMPIN] as the compound, how does the MIC read?
The MIC was 4.2 µg/mL (≈ 5.1 µM).
